Consider eight molecules from ChEMBL document CHEMBL1157506, “Synthesis and pharmacological characterization of chiral pyrrolidinylfuran derivatives: the discovery of new functionally selective muscarinic agonists” (J Med Chem, 2008).

The term Ki denotes a measure of affinity in units of concentration, obtained from inhibition or displacement. The term pKb denotes −log10 of the Kb, conventionally taken in molar units.

The species entered for assay [1] is Cavia porcellus. Briefly: Intrinsic activity at muscarinic M1/M4 receptor in guinea pig lung assessed as effect on tissue contraction relative to control.
Assay [2] in a line: Agonist activity at muscarinic M1/M4 receptor in guinea pig lung assessed as effect on tissue contraction. The format is functional, Cavia porcellus.
Assay [3] deals with T1, Muscarinic acetylcholine receptor M1 (Homo sapiens, UniProt P11229).
T1 sequence (P11229 whole entry): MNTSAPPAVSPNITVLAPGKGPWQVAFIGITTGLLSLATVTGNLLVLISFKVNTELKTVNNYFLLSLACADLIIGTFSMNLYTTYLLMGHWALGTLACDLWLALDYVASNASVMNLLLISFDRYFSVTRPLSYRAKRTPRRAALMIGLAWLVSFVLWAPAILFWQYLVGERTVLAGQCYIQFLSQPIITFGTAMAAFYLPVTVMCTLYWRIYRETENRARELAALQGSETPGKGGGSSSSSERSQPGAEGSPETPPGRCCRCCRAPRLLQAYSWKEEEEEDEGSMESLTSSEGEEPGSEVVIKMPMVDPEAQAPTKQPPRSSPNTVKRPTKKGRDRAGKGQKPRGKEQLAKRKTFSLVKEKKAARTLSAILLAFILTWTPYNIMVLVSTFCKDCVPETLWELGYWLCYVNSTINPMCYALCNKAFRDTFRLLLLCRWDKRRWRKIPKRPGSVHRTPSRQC
Briefly: Displacement of [3H]NMS from human muscarinic M1 receptor expressed in CHO cells by liquid scintillation counter. The format is cell-based.

Assay [4] concerns the target T2, Muscarinic acetylcholine receptor M2 (Homo sapiens, UniProt P08172).
T2 sequence (P08172 whole entry): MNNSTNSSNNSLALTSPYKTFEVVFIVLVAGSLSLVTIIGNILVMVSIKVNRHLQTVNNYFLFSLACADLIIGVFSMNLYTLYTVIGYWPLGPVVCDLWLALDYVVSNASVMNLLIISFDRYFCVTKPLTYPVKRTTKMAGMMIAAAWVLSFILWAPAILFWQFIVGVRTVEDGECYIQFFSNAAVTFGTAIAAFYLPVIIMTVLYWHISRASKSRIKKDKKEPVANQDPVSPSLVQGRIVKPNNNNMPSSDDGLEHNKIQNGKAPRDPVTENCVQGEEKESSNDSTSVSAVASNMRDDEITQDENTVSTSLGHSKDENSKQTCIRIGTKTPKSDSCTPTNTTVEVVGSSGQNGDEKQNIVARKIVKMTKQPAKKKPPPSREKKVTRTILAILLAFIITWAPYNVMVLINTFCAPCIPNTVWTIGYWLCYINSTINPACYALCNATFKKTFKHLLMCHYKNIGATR
Briefly: Displacement of [3H]NMS from human muscarinic M2 receptor expressed in CHO cells by liquid scintillation counter. Format: cell-based. In short, it runs like this:
(§1)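 Membrane protein was 70 µg/mL for hm2, 50 µg/mL for hm4 and 25 µg/mL for hm5. Incubation was 120 min at room temperature in 25 mM sodium phosphate with 5 mM MgCl2, pH 7.4. GF/C filtration and scintillation counting followed; duplicates.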

Assay [5] addresses Muscarinic acetylcholine receptor M3 (Homo sapiens, UniProt P20309). Briefly: Displacement of [3H]NMS from human muscarinic M3 receptor expressed in CHO cells by liquid scintillation counter. The format is cell-based.
Assay [6] has as its target T3, Muscarinic acetylcholine receptor M4 (Homo sapiens, UniProt P08173).
T3 sequence (P08173 whole entry): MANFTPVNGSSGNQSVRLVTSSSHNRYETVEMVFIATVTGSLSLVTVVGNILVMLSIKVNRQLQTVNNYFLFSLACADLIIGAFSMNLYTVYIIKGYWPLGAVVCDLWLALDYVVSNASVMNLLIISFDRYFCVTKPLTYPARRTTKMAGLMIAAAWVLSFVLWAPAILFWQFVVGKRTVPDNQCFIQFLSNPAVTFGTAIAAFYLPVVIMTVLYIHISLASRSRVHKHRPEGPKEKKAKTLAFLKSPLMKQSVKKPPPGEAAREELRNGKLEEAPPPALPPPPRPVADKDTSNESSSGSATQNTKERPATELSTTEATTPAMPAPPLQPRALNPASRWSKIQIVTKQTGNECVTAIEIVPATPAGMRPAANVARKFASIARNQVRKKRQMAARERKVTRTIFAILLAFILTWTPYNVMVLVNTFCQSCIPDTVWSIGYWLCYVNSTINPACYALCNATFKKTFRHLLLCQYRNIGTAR
Briefly: Displacement of [3H]NMS from human muscarinic M4 receptor expressed in CHO cells by liquid scintillation counter. Format: cell-based. The procedure, abridged:
as §1
On the technique in general: Displacement assays read how much labelled ligand stays bound in the presence of the test substance.

Assay [7] has as its target T4, Muscarinic acetylcholine receptor M5 (Homo sapiens, UniProt P08912).
T4 sequence (P08912 whole entry): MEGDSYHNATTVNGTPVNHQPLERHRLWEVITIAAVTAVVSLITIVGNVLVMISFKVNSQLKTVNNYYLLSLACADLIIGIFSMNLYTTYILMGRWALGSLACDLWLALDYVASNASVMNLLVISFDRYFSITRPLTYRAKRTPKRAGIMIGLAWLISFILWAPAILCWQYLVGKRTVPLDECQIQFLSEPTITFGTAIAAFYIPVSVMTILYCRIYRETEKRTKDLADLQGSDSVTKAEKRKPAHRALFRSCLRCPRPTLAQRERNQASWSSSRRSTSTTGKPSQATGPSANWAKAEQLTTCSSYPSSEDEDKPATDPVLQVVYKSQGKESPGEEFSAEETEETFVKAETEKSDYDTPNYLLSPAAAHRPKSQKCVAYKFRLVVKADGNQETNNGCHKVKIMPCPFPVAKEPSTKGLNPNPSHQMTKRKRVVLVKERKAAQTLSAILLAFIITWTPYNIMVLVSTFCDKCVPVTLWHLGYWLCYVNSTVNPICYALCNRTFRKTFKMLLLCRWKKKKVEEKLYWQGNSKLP
Briefly: Displacement of [3H]NMS from human muscarinic M5 receptor expressed in CHO cells by liquid scintillation counter. Format: cell-based. The procedure, abridged: as §1

The species named for assay [8] is Oryctolagus cuniculus. The assay can be described thus: Intrinsic activity at muscarinic M1/M4 receptor in New Zealanda white rabbit vas deferens assessed as effect on isometric tissue contraction relative to control. The format is tissue-based. In short, it runs like this:
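Vas deferens in solution with 10^-6 M yohimbine and 10^-8 M tripitramine at 30 °C, field-stimulated (0.1 ms, 2 Hz, 10-15 V). Contractions recorded isometrically after 1 h equilibration. A cumulative McN-A-343 reference curve was built, then cumulative curves to the test agonist. Responses are expressed as % of the control curve's maximum. Parallel reference-only tissues served as sensitivity checks.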

The species entered for assay [9] is Cavia porcellus. The assay can be described thus: Intrinsic activity at muscarinic M2 receptor in guinea pig atrium assessed as effect on inotropic activity relative to control. Format: tissue-based. To be noted: Cardiac atrium. The procedure, abridged: (§2)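 Left atria in PSS at 30 °C, paced via platinum electrodes (1 ms, 1 Hz, 5-10 V). Inotropic force recorded isometrically after 2 h equilibration. A cumulative APE reference curve was obtained, then cumulative agonist curves. Responses are expressed as % of the control maximal response.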

The nature of assay [10]: Agonist activity at muscarinic M2 receptor in guinea pig atrium assessed as effect on inotropic activity. Format: functional, Cavia porcellus, Cardiac atrium. The procedure, abridged: as §2
For assay [11], the species on record is Cavia porcellus. Briefly: Intrinsic activity at muscarinic M3 receptor in guinea pig ileum assessed as effect on tissue tension changes relative to control. The format is tissue-based. The procedure, abridged: (§3)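 Ileum tension changes recorded isotonically after 30 min equilibration. APE curves were run at 30 min intervals; the first was discarded and the second was taken as control. Cumulative agonist curves followed, with responses expressed as % of the control maximum. Parallel reference-only tissues served as sensitivity checks.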

Assay [12] in a line: Agonist activity at muscarinic M3 receptor in guinea pig ileum assessed as effect on tissue tension changes. The format is functional, Cavia porcellus. In short, it runs like this:
as §3

The nature of assay [13]: Antagonist activity at muscarinic M1/M4 receptor in guinea pig lung assessed as effect on tissue contraction. Format: functional, Cavia porcellus.
A short description of assay [14]: Antagonist activity at muscarinic M3 receptor in guinea pig ileum assessed as effect on tissue tension changes. The format is functional, Cavia porcellus. The procedure, abridged: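 Guinea pig ileum with isotonic recording of tension changes and 30 min equilibration. Dose-response curves to arecaidine propargyl ester taken at 30 min intervals; the first is discarded and the second serves as control. Responses are expressed as % of the maximal control-curve response, with parallel tissues given only the reference agonist to check sensitivity.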

Assay [15] in a line: Antagonist activity at muscarinic M1/M4 receptor in New Zealanda white rabbit vas deferens assessed as effect on isometric tissue contraction. Format: functional, Oryctolagus cuniculus. In short, it runs like this:
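Rabbit vas deferens bathed at 30 °C with 10^-6 M yohimbine and 10^-8 M tripitramine to block α2-adrenoceptors and M2 receptors. Electrically stimulated with square-wave pulses (0.1 ms, 2 Hz, 10-15 V) and equilibrated 1 h. Isometric contractions recorded during a cumulative dose-response curve to McN-A-343. Responses are expressed as % of maximal control-curve response, with parallel reference-agonist-only tissues run.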

Bounds are passed on as bounds.

Muscarinic acetylcholine receptor M3, sequence (P20309 whole entry): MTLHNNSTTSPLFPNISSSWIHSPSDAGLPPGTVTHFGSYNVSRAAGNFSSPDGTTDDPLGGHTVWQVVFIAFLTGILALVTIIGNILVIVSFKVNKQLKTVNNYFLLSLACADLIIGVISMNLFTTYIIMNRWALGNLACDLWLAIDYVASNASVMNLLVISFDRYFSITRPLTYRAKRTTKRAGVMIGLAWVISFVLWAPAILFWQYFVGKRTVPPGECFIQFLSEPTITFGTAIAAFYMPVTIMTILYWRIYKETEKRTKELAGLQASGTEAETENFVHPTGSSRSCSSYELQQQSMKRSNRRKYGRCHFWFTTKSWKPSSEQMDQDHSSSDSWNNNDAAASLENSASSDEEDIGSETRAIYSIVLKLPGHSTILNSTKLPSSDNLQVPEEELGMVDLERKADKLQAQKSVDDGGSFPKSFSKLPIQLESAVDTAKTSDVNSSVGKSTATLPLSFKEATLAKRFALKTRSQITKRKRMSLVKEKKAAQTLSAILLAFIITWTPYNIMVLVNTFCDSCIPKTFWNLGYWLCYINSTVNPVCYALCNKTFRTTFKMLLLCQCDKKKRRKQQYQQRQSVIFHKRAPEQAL

On to `CN1CCC[C@H]1c1ccco1`, for which the Intrinsic activity came out at 0.33 in [1], 0.3 in assay [8], 0.65 in [9] and 0.37 in assay [11]. Moreover, the pD2 in assay [2] is given as 6.72; in [10], 6.82; in assay [12], 5.83. Moreover, the Ki is 43.7 µM in [3]; 30.9 µM in assay [4]; 52.5 µM in assay [5]; 56.2 µM in assay [6]; 63.1 µM in [7].
With `CN1CCCC1c1ccco1` (racemic), the Intrinsic activity amounted to 0.25 in [1], 0.22 in assay [8], 0.4 in [9] and 0.35 in [11]. In addition, the pD2 in assay [2] worked out at 6.87; in [10], 7.25; in assay [12] it was 5.7. In addition, the Ki in assay [3] was 33.1 µM; in [4] it was 41.7 µM; in [5] it was 44.7 µM; in assay [6], 69.2 µM; in [7] it was 44.7 µM.
Regarding `Cc1ccc([C@H]2CCCN2)o1`, the Intrinsic activity in [1] stood at 0.32; in assay [8], 1; in assay [11] it was 1. Besides, the pD2 in assay [2] is recorded as 5.45; in assay [10] it was 6.71; in assay [12], 6.16. The Ki in assay [3] is 14.5 µM; in [4], 3.24 µM; in assay [5] it was 12 µM; in [6], 29.5 µM; in assay [7], 15.8 µM. In addition, the A50 in assay [9] is 1.
For `C#CCOC(=O)C1=CCCN(C)C1` [ARECAIDINE PROPARGYL ESTER], the Intrinsic activity in assay [1], in assay [8], in [9] and in assay [11] was 1 each time. Further, the pD2 in [2] was 5.56; in assay [10], 8.67; in assay [12], 7.64.
For `Cc1ccc([C@@H]2CCCN2C)o1`, the pKb in assay [13], in assay [14] and in assay [15] was under 5 in each case. The Ki was 36.3 µM in [3]; 15.8 µM in assay [4]; 33.1 µM in assay [5]; 47.9 µM in assay [6]; 39.8 µM in assay [7]. In [9], the Intrinsic activity came out at 0.47. In addition, the pD2 in [10] was 6.6.
Take `Cc1ccc([C@@H]2CCCN2)o1`: the pKb is reported as 5 in assay [13] and under 5 in assay [15]. The Ki in assay [3] is 155 µM; in assay [4], 28.8 µM; in [5], 148 µM; in assay [6], 209 µM; in [7] it was 138 µM. The results for the Intrinsic activity in assay [9] and in [11] were 0.6 and 1, respectively. Also, the pD2 in assay [10] came to 6.1; in assay [12] it was 5.
With `Cc1ccc(C2CCCN2C)o1` (racemic), the pKb in [13] and in assay [14] was under 5 each time. Moreover, the Ki in assay [3] was 26.9 µM; in assay [4] it was 14.5 µM; in assay [5], 22.9 µM; in assay [6], 24.5 µM; in assay [7], 21.9 µM. The Intrinsic activity in assay [9] was found to be 0.37. Also, the pD2 in assay [10] worked out at 6.31.
As for `Cc1ccc([C@@H]2CCC[N+]2(C)C)o1.[I-]`, the pKb is recorded as 5.96 in assay [13], 7.82 in [14] and 5.9 in [15]. The Ki in assay [3] is 5.62 µM; in [4], 1.66 µM; in assay [5], 2.69 µM; in assay [6] it was 5.13 µM; in assay [7], 3.63 µM. The Intrinsic activity in assay [9] came out at 0.42. The pD2 in assay [10] is reported as 7.49.
